# Laboratory results from ChEMBL document CHEMBL3576830, “Exploiting the Polypharmacology of ß-Carbolines to Disrupt O. volvulus Molting” (ACS Med Chem Lett, 2015).
# Calls of active or inactive are those of the source. No cut-off for these calls is given here.
# Key:
# Chitinase [1] = molecular target: T1, Chitinase (Onchocerca volvulus, UniProt Q25615); experiment: Inhibition of L3 larval stage of Onchocerca volvulus chitinase using 4-methylumbelliferyl-N-N'-N''-beta-chitotrioside as substrate assessed as release of 4-methylumbelliferone measured for 10 mins by fluorescence assay
# T1 sequence (Q25615 whole entry): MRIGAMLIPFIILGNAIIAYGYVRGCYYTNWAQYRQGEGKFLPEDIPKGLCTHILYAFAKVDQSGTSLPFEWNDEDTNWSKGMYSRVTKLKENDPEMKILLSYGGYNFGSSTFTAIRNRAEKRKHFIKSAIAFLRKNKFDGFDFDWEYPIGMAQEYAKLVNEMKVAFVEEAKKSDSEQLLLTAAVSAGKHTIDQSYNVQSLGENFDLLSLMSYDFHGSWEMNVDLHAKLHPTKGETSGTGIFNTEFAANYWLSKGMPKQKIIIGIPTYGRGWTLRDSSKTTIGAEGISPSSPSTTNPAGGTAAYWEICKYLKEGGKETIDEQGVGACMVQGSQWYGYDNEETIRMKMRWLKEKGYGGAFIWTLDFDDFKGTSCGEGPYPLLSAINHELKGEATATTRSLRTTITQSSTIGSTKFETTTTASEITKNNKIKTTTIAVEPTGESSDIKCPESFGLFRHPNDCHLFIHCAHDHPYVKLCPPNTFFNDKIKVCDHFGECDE
# Entamoeba histolytica = experiment: Inhibition of Entamoeba histolytica chitinase using 4-methylumbelliferyl-N-N'-N''-beta-chitotrioside as substrate assessed as release of 4-methylumbelliferone at 10 uM measured for 10 mins by fluorescence assay
# [2] = molecular target: T2, Endochitinase (Brugia malayi) (UniProt P29030); experiment: Inhibition of Brugia malayi chitinase using 4-methylumbelliferyl-N-N'-N''-beta-chitotrioside as substrate assessed as release of 4-methylumbelliferone at 10 uM measured for 10 mins by fluorescence assay
# T2 sequence (whole entry): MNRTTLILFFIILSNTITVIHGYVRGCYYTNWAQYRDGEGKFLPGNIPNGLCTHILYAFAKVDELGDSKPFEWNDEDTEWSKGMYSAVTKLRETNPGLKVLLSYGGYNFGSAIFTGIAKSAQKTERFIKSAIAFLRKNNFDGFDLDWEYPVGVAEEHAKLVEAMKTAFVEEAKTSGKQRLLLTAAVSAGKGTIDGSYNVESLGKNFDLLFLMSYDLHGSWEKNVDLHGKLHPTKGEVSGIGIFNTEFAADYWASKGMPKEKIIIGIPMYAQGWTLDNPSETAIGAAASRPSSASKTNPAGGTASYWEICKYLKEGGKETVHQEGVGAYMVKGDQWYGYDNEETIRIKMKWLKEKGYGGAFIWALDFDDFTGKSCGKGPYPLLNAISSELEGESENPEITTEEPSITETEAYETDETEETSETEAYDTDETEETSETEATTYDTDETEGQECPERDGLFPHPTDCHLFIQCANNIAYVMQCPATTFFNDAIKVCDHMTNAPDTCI
# HEK-293T [3] = experiment: Mitochondrial uncoupling activity in HEK293T/17 cells at 50 uM after 30 mins by TMRE staining-based fluorescence assay; assay type: functional, cell-based; conditions: Homo sapiens
# Method in brief: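 HEK 293T/17 cells incubated with 50 μM compound, then stained with TMRE to detect mitochondrial membrane depolarization, read in a microplate fluorescence assay. Reported as mean fluorescence intensity ± SD (n = 3). Unstained cells served as negative control and 0.5% DMSO as positive control. CCCP served as reference protonophore.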
# Onchocerca volvulus [4] = experiment: Antionchocerciasis activity against L3 larval stage of Onchocerca volvulus assessed as inhibition of parasite molting at 10 uM treated for 24 hrs prior to complete medium and PBMC addition measured after 6 days by inverted microscopic analysis; assay type: functional
# Method in brief: (§1)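 O. volvulus L3 larvae in wells, 2−3 wells per condition with on average 5−10 larvae each, exposed to inhibitor. Molting counted and expressed as percent molting.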
# Onchocerca volvulus [5] = experiment: Antionchocerciasis activity against L3 larval stage of Onchocerca volvulus assessed as prevention of L3 cuticle shedding at 100 uM treated for 24 hrs prior to complete medium and PBMC addition measured after 6 days by inverted microscopic analysis; assay type: functional, organism-based
# Method in brief: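 O. volvulus L3 larvae in 2–3 wells, on average 5–10 larvae per well; read-out is percent molting across the wells.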
# [6] = molecular target: T3, Chitinase (Onchocerca volvulus) (UniProt Q25615); experiment: Inhibition of L3 larval stage of Onchocerca volvulus chitinase using 4-methylumbelliferyl-N-N'-N''-beta-chitotrioside as substrate assessed as release of 4-methylumbelliferone at 10 uM measured for 10 mins by fluorescence assay; assay type: tissue-based
# T3 sequence (whole entry): T1 sequence (Q25615 whole entry)
# Method in brief: (§2)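 OvCHT1 activity read by fluorescence, inhibitors tested at 10 and 5 μM.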
# Chitinase [7] = molecular target: T1, Chitinase; experiment: Competitive inhibition of L3 larval stage of Onchocerca volvulus chitinase using 4-methylumbelliferyl-N-N'-N''-beta-chitotrioside as substrate assessed as release of 4-methylumbelliferone measured for 10 mins by Dixon plot analysis
# Caenorhabditis elegans [8] = experiment: Drug level in late stage L4 Caenorhabditis elegans treated with 2-(Cyclopropylmethyl)-7-methoxy-1-methyl-9H-pyrido[3,4-b]indol-2-ium bromide at 10 uM after 6 hrs by LC-MS analysis; assay type: ADME, organism-based; conditions: in vivo
# Method in brief: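 Late-stage L4 C. elegans were exposed to 10 μM compound (equivalent to 2 nmol/mg worm) for 6 h. Worm homogenates were quantified by LC–MS and expressed as nmol/mg worm, mean ± SD, n = 3.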
# Onchocerca volvulus [9] = experiment: Antionchocerciasis activity against L3 larval stage of Onchocerca volvulus assessed as inhibition of parasite molting at 1 uM treated for 24 hrs prior to complete medium and PBMC addition measured after 6 days by inverted microscopic analysis; assay type: functional; method in brief: as §1
# HEK-293T [10] = experiment: Cytotoxicity against HEK293T/17 cells at 5 uM after 0.5 to 24 hrs by MTS assay; assay type: cell-based; conditions: human
# [11] = molecular target: T3, Chitinase (Onchocerca volvulus); experiment: Inhibition of L3 larval stage of Onchocerca volvulus chitinase using 4-methylumbelliferyl-N-N'-N''-beta-chitotrioside as substrate assessed as release of 4-methylumbelliferone at 5 uM measured for 10 mins by fluorescence assay; method in brief: as §2
# Caenorhabditis elegans [12] = experiment: Drug uptake in late stage L4 Caenorhabditis elegans at 10 uM after 6 hrs by LC-MS analysis; assay type: ADME, organism-based; conditions: in vivo
# Method in brief: (§3)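 Late-stage L4 C. elegans incubated 6 h with 10 μM inhibitor (equivalent to 2 nmol/mg worm). Worm homogenates quantified by LC−MS and also searched for metabolites (7-O-dealkylation, aromatic ring and N²-oxidation products). Uptake expressed as nmol/mg worm, mean ± SD, n = 3.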
# Caenorhabditis elegans [13] = experiment: Drug metabolism in late stage L4 Caenorhabditis elegans assessed as formation of 7-methoxy-1-methyl-9H-pyrido[3,4-b]indole at 10 uM after 6 hrs by LC-MS analysis; assay type: ADME, organism-based; conditions: in vivo; method in brief: as §3
# Caenorhabditis elegans [14] = experiment: Drug metabolism in late stage L4 Caenorhabditis elegans assessed as formation of 7-O-dealkylated, aromatic ring, and N2-oxidized metabolite at 10 uM after 6 hrs by LC-MS analysis; assay type: ADME, organism-based; conditions: in vivo; method in brief: as §3
compound,measurement,setting,value
Cc1[nH]ccc2c1[nH]c1cc(=O)ccc12 [HARMOL],IC50,Chitinase [1],7.08 µM
same,inhibition,Entamoeba histolytica,inactive
same,inhibition,[2],inactive
same,Activity,HEK-293T [3],Active
same,inhibition at 10 µM,Onchocerca volvulus [4],61%
c1ccc2c(c1)[nH]c1cnccc12 [NORHARMANE],IC50,Chitinase [1],8.46 µM
same,Activity,HEK-293T [3],inactive
same,inhibition,Onchocerca volvulus [4],inactive
same,Activity,Onchocerca volvulus [5],Active
Cc1nccc2c3ccccc3n(C)c12,inhibition,[6],inactive
COc1ccc2c(c1)[nH]c1c(C)nccc12 [HARMINE],IC50,Chitinase [1],7.06 µM
same,Ki,Chitinase [7],3.78 µM
same,inhibition,Entamoeba histolytica,inactive
same,inhibition,[2],inactive
same,Activity,HEK-293T [3],Active
same,inhibition at 10 µM,Onchocerca volvulus [4],57%
same,Drug uptake,Caenorhabditis elegans [8],0.052 nmol/mg
CCNS(=O)(=O)c1ccc2[nH]c3cnccc3c2c1,inhibition,[6],inactive
Cc1nccc2c3ccccc3n(Cc3ccccc3)c12,inhibition,[6],inactive
Cc1c2[nH]c3ccccc3c2cc[n+]1Cc1ccc(C(F)(F)F)cc1,inhibition,[6],inactive
Cc1c2[nH]c3ccccc3c2cc[n+]1Cc1ccccc1,inhibition,[6],inactive
Cc1ccc(NS(=O)(=O)c2ccc3[nH]c4cnccc4c3c2)cc1,inhibition,[6],inactive
Cc1nccc2c1[nH]c1cc(OCC3CC3)ccc12,inhibition,[6],inactive
Cc1nccc2c3ccccc3n(Cc3ccc(Cl)cc3)c12,inhibition,[6],inactive
Cc1c2[nH]c3ccccc3c2cc[n+]1C,inhibition,[6],inactive
O=S(=O)(NC1CCCC1)c1ccc2[nH]c3cnccc3c2c1,inhibition,[6],inactive
Cc1c2[nH]c3cc(OCc4ccc(Cl)cc4)ccc3c2cc[n+]1Cc1ccc(Cl)cc1.[Br-],IC50,Chitinase [1],1.43 µM
same,Ki,Chitinase [7],0.98 µM
same,inhibition,Entamoeba histolytica,Active
same,inhibition,[2],Active
same,Activity,HEK-293T [3],Active
same,inhibition,Onchocerca volvulus [4],Active
same,inhibition at 1 µM,Onchocerca volvulus [9],27%
same,Activity,HEK-293T [10],Non-toxic
Cc1c2[nH]c3ccccc3c2cc[n+]1Cc1ccc(Cl)cc1,inhibition,[11],inactive
O=S(=O)(Nc1ccc(Cl)cc1)c1ccc2[nH]c3cnccc3c2c1,inhibition,[6],inactive
O=S(=O)(Nc1ccccc1)c1ccc2[nH]c3cnccc3c2c1,inhibition,[6],inactive
Cc1nccc2c3ccccc3n(CC3CC3)c12,inhibition,[11],inactive
N#CC(C#N)=NNc1cccc(Cl)c1,Activity,HEK-293T [3],Active
COc1ccc2c(c1)[nH]c1c(C)[n+](Cc3ccc(Cl)cc3)ccc12.[Br-],IC50,Chitinase [1],3.49 µM
same,Activity,HEK-293T [3],Active
same,inhibition,Onchocerca volvulus [4],Active
same,inhibition at 1 µM,Onchocerca volvulus [9],45%
same,Drug uptake,Caenorhabditis elegans [12],0.22 nmol/mg
same,Activity,HEK-293T [10],Non-toxic
Cc1nccc2c3ccc(OCc4ccc(Cl)cc4)cc3n(Cc3ccc(Cl)cc3)c12,IC50,Chitinase [1],2.08 µM
same,inhibition,Entamoeba histolytica,inactive
same,inhibition,[2],inactive
same,Activity,HEK-293T [3],inactive
same,inhibition,Onchocerca volvulus [4],inactive
same,Activity,Onchocerca volvulus [5],Active
COc1ccc2c3ccnc(C)c3n(CC3CC3)c2c1,inhibition,[6],inactive
Cc1nccc2c1[nH]c1cc(OCc3ccc(Cl)cc3)ccc12,inhibition,[6],inactive
COc1ccc2c3ccnc(C)c3n(Cc3ccc(Cl)cc3)c2c1,inhibition,[6],inactive
Cc1nccc2c1[nH]c1ccccc12 [HARMAN],IC50,Chitinase [1],7.33 µM
same,Activity,HEK-293T [3],inactive
same,inhibition,Onchocerca volvulus [4],inactive
same,Activity,Onchocerca volvulus [5],Active
COc1ccc2c(c1)[nH]c1c(C)[n+](CC3CC3)ccc12.[Br-],IC50,Chitinase [1],3.57 µM
same,inhibition,Entamoeba histolytica,inactive
same,inhibition,[2],inactive
same,Activity,HEK-293T [3],Active
same,inhibition,Onchocerca volvulus [4],Active
same,inhibition,Onchocerca volvulus [9],inactive
same,Drug uptake,Caenorhabditis elegans [12],0.033 nmol/mg
same,Drug metabolism,Caenorhabditis elegans [13],metabolite_detected
same,Drug metabolism,Caenorhabditis elegans [14],metabolite_notdetected
same,Activity,HEK-293T [10],Non-toxic
Cc1c2[nH]c3ccccc3c2cc[n+]1CC1CC1,inhibition,[11],inactive
